ChEMBL document CHEMBL3091368, “Structure-based design, synthesis, and evaluation of imidazo[1,2-b]pyridazine and imidazo[1,2-a]pyridine derivatives as novel dual c-Met and VEGFR2 kinase inhibitors” (Bioorg Med Chem, 2013)
In brackets after ≈: the same amount, converted by molar mass.

What was measured:
[1] = Kinetic solubility of the compound in second fluid of disintegration test of Japanese pharmacopoeia containing bile acid at pH 6.8 by HPLC analysis; format: physicochemical; settings: read-out: Kinetic_solubility
Summary of the method: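 Kinetic solubility in JP second disintegration fluid with bile acid. Compound DMSO solutions added in small volumes to the aqueous buffer and incubated. Precipitate removed by filter-plate filtration, and dissolved compound in the filtrate quantified by HPLC.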

[2] = Clearance in human liver microsomes at 1 umol/L by HPLC analysis; format: ADME; settings: read-out: CLH
Summary of the method: (§1)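 Hepatic microsomes at 0.2 mg protein/mL in 50 mmol/L potassium phosphate, pH 7.4, with test compound at 1 µmol/L, incubated at 37 °C. Started by adding an NADPH-generating system (MgCl₂, glucose-6-phosphate, β-NADP⁺, G6P dehydrogenase). Stopped with an equal volume of acetonitrile. Parent compound loss measured by HPLC-UV or LC/MS/MS.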

[3] = Clearance in mouse liver microsomes at 1 umol/L by HPLC analysis; format: ADME, Microsome; settings: read-out: CLH; summary of the method: as §1

| Structure (SMILES) | solubility kinetic [1] | microsomal CLint at 1 µM [2] | microsomal CLint at 1 µM [3] |
| --- | --- | --- | --- |
| Cc1ccc(C(=O)Nc2ccc(Oc3ccc4nc(NC(=O)C5CC5)cn4n3)c(F)c2)c(=O)n1-c1ccccc1 | > 140 µg/mL | 11 µL/min/mg | 8 µL/min/mg |
| Cc1ccc(C(=O)Nc2ccc(Oc3ccc4nc(NC(=O)C5CC5)cn4c3)c(F)c2)c(=O)n1-c1ccccc1.Cl | > 110 µg/mL | 6 µL/min/mg | 10 µL/min/mg |
| O=C(Nc1ccc(Oc2ccc3nc(NC(=O)C4CC4)cn3c2)c(F)c1)c1cccn(-c2ccccc2)c1=O | 4.7 µg/mL (≈ 8.98 µM) | 5 µL/min/mg | 15 µL/min/mg |
| Cc1ccc(C(=O)Nc2ccc(Oc3ccc4nc(NC(=O)C5CC5)cn4c3)c(F)c2)c(=O)n1-c1ccccc1 | 92 µg/mL (≈ 171 µM) |  |  |
| O=C(Nc1ccc(Oc2ccc3nc(NC(=O)C4CC4)cn3n2)c(F)c1)c1cccn(-c2ccccc2)c1=O | 3.2 µg/mL (≈ 6.1 µM) | 3 µL/min/mg | 11 µL/min/mg |
